In brackets after ≈: the same amount, converted by molar mass.

The test system of data set [1] is Cowpox virus. The experiment in a line: Antiviral activity against Cowpox virus infected in human foreskin fibroblasts by plaque assay. It counts as functional, organism-based.
The test system of another data set is Intestine. Briefly: (§1) Metabolic stability in rat intestinal homogenate. The conditions noted are these: tissue homogenate. It counts as ADME, tissue-based.
The test system of the next data set is Liver. Briefly: (§2) Metabolic stability in rat liver homogenate. The conditions noted are these: tissue homogenate. Format: ADME, tissue-based.
For data set [2], the system named is Vaccinia virus. Briefly: Antiviral activity against Vaccinia virus infected in human foreskin fibroblasts by plaque assay. The settings on record: Orthopoxvirus vaccinia. It counts as functional, organism-based.
The nature of data set [3]: Solubility in water. Format: physicochemical.
Data set [4] in a line: Oral bioavailability in human. It counts as ADME, organism-based. The conditions noted are these: in vivo.
Data set [5] in a line: (§3) Cytotoxicity against HFF. Format: cell-based. The settings on record: human, HFF cells. Summed up:
(§4)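 Cytotoxicity scored visually in uninfected human foreskin fibroblasts, reported as the 50% inhibitory concentration.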

For data set [6], the system named is Vaccinia virus. Briefly: Antiviral activity against Vaccinia virus infected in HFF by plaque assay in presence of deoxy-coformycin. It counts as functional, organism-based. The conditions noted are these: Orthopoxvirus vaccinia.
Data set [7] can be described thus: as §1. Format: ADME, tissue-based, Intestine. The settings on record: intestinal homogenate.
The nature of data set [8]: Cytotoxicity against HFF in presence of deoxy-coformycin. Format: cell-based. The settings on record: human, HFF cells. Summed up:
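Cytotoxicity was scored visually in uninfected HFF cells, with 1 μM deoxycoformycin present, and reported as the 50% inhibitory concentration.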

Data set [9] is described as follows: as §2. It counts as ADME, tissue-based. The settings on record: liver homogenate.
The subject of data set [10] is Cowpox virus. Briefly: Antiviral activity against Cowpox virus infected in HFF by plaque assay in presence of deoxy-coformycin. Format: functional, organism-based.
Data set [11] is described as follows: Permeability from apical to basolateral side in human Caco-2 cells after 21 days. It counts as ADME, cell-based. The conditions noted are these: read-out: permeability. Summed up: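 Caco-2 monolayers were used 21 days post-seeding. Basolateral aliquots were taken at set intervals and replaced with HEPES buffer pH 7.4. Monolayer integrity was checked by transepithelial resistance.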

Another data set deals with Caco-2. Briefly: Permeability from apical to basolateral side in human Caco-2 cells after 21 days relative to vidarabine. It counts as ADME, cell-based. The settings on record: caco-2, 504 h. A digest of the protocol: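 Caco-2 monolayers were used 21 days post-seeding, with integrity checked by transepithelial resistance. Basolateral aliquots were taken at set intervals and replaced with HEPES buffer pH 7.4.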

For data set [12], the system named is HeLa. The experiment in a line: Cellular uptake in human HeLa cells after 45 mins. It counts as ADME, cell-based. The conditions noted are these: 0.75 h. Summed up:
(§5)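 Direct uptake measured over 45 min and expressed as nmol/mg, in HeLa cells stably expressing hPEPT1 and in parental HeLa controls. Valacyclovir served as the positive control for hPEPT1 carrier-mediated uptake. Values are means ± SD of three experiments.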

The test system of data set [13] is HeLa. Briefly: Cellular uptake in human HeLa cells expressing human PEPT1 transporter after 45 mins. Format: ADME, cell-based. The settings on record: 0.75 h. Summed up: as §5
For another data set, the system named is HFF. The data set is described as §3. Format: cell-based. The settings on record: human, hff. A digest of the protocol: as §4
The subject of a further data set is Plasma. Format: ADME, cell-free. The settings on record: rat.

Take `CC(C)C[C@@H](N)C(=O)OC[C@H]1O[C@@H](n2cnc3c(N)ncnc32)[C@@H](O)[C@@H]1O`: the results for the EC50 in the data set on Cowpox virus [1] and in the data set with Vaccinia virus [2] were 2.5 µM and 3 µM, respectively. Further, the values for the t1/2 in the data set with Intestine and in the data set with Liver were 2.4 min and 3.6 min, respectively. Moreover, in [3], the solubility was > 10000 µg/mL.
For the molecule `Nc1ccn(C[C@@H](CO)OCP(=O)(O)O)c(=O)n1.O.O` [CIDOFOVIR], in data set [4], the bioavailability was found to be 2%.
Take `Nc1ncnc2c1ncn2[C@@H]1O[C@H](CO)[C@@H](O)[C@@H]1O` [VIDARABINE]: the EC50 stood at 12.6 µM with Cowpox virus [1], 1 µM with Vaccinia virus [6], 1.4 µM with Cowpox virus [10] and 6.2 µM with Vaccinia virus [2]. The CC50 was > 100 µM in data set [5] and 90 µM in [8]. The half-life in data set [7] was 3 min; in data set [9] it was 15 min. Also, the solubility in data set [3] turned out to be 470 µg/mL (≈ 1.76 mM). In addition, in [11], the Papp A→B turned out to be 0.083 ×10⁻⁶ cm/s.
`Nc1ncnc2c1ncn2[C@@H]1O[C@H](COC(=O)[C@@H](N)Cc2ccccc2)[C@@H](O)[C@@H]1O`: the EC50 came out at 3.5 µM in the data set with Cowpox virus [1] and 1.8 µM in the data set on Vaccinia virus [2]. In addition, in the data set on Intestine, the t1/2 stood at 16.2 min. In addition, in [9], the half-life is 1.02 min. Also, the “fold change (FC)” value in the data set with Caco-2 is 8.05. Also, the solubility in [3] was > 10000 µg/mL. In data set [11], the Papp A→B stood at 0.668 ×10⁻⁶ cm/s.
Consider `CC(C)[C@H](N)C(=O)OCCOCn1cnc2c(=O)[nH]c(N)nc21` [VALACYCLOVIR], for which the values for the Drug uptake in the data set with HeLa [12] and in the data set with HeLa [13] were 11.6 nmol/mg and 221 nmol/mg, respectively.
As for `CC(C)C[C@H](N)C(=O)OC[C@H]1O[C@@H](n2cnc3c(N)ncnc32)[C@@H](O)[C@@H]1O`, the EC50 in the data set on Cowpox virus [1] was 3 µM; in the data set with Vaccinia virus [2] it was 3.3 µM. The CC50 in the data set on HFF is > 100 µM. For the same molecule, the t1/2 in the data set with Intestine amounted to 1.8 min; in the data set with Liver, 3 min. In data set [3], the solubility was > 10000 µg/mL.
`Nc1ncnc2c1ncn2[C@@H]1O[C@H](COC(=O)[C@H](N)Cc2ccccc2)[C@@H](O)[C@@H]1O`: the figures for the EC50 with Cowpox virus [1] and in the data set with Vaccinia virus [2] were 4 µM and 2.3 µM, respectively. Further, the CC50 in the data set on HFF was > 100 µM. For the same molecule, the t1/2 with Intestine worked out at 35.4 min; with Liver, 6 min. For the same molecule, the solubility in data set [3] is > 10000 µg/mL.
`CC(C)[C@H](N)C(=O)OC[C@H]1O[C@@H](n2cnc3c(N)ncnc32)[C@@H](O)[C@@H]1O`: the results for the EC50 with Cowpox virus [1] and in the data set with Vaccinia virus [2] were 4 µM and 4.8 µM, respectively. The t1/2 with Intestine amounted to 18 min; in the data set with Liver, 1.8 min; in the data set on Plasma it was 7.8 min. Also, the Drug uptake came to 3.9 nmol/mg in the data set with HeLa [12] and 80.3 nmol/mg in the data set on HeLa [13]. In data set [3], the solubility is > 10000 µg/mL.
For the molecule `CC(C)[C@@H](N)C(=O)OC[C@H]1O[C@@H](n2cnc3c(N)ncnc32)[C@@H](O)[C@@H]1O`, the EC50 in the data set on Cowpox virus [1] came out at 8 µM; in the data set on Vaccinia virus [2], 4.1 µM. Besides, the CC50 in the data set on HFF was > 100 µM. Also, the values for the t1/2 entry with Intestine, with Liver and in the data set with Plasma were “Stable”, 27.6 min and 615.6 min, respectively. The “fold change (FC)” value in the data set with Caco-2 turned out to be 7.2. In addition, the solubility in data set [3] was > 10000 µg/mL. In data set [11], the Papp A→B was found to be 0.601 ×10⁻⁶ cm/s.
Regarding `CC[C@H](C)[C@@H](N)C(=O)OC[C@H]1O[C@@H](n2cnc3c(N)ncnc32)[C@@H](O)[C@@H]1O`, the EC50 stood at 3.5 µM with Cowpox virus [1] and 2.9 µM with Vaccinia virus [2]. Also, the results for the t1/2 with Intestine, in the data set on Liver and in the data set with Plasma were 474 min, 18.6 min and 96.6 min, respectively. The solubility in data set [3] is > 10000 µg/mL.
As for `Nc1ncnc2c1ncn2[C@@H]1O[C@H](COC(=O)C[C@@H](N)C(=O)O)[C@@H](O)[C@@H]1O`, the EC50 turned out to be 25 µM with Cowpox virus [1] and 3.5 µM with Vaccinia virus [2]. Moreover, the CC50 in the data set with HFF is > 100 µM. The solubility in data set [3] was > 10000 µg/mL.
Turning to `COC(=O)[C@@H](NP(=O)(OC[C@H]1O[C@@H](n2cnc3c(N)ncnc32)[C@@H](O)[C@@H]1O)Oc1ccccc1)C(C)C` (some centres not stated), the values for the t1/2 entry with Intestine, in the data set on Liver and with Plasma were “Stable”, “Stable” and 18 min, respectively. The solubility in [3] was > 10000 µg/mL.
In the case of `Nc1ncnc2c1ncn2[C@@H]1O[C@H](COC(=O)[C@H](N)CC(=O)O)[C@@H](O)[C@@H]1O`, the EC50 came out at 4 µM with Cowpox virus [1] and 2.5 µM in the data set on Vaccinia virus [2]. Also, in the data set on HFF, the CC50 is > 100 µM. Also, the solubility in [3] is > 10000 µg/mL.
Consider `COC(=O)[C@H](NP(=O)(OC[C@H]1O[C@@H](n2cnc3c(N)ncnc32)[C@@H](O)[C@@H]1O)Oc1ccccc1)C(C)C` (some centres not stated), for which the t1/2 with Intestine turned out to be 1099 min; with Liver it was 355 min; in the data set with Plasma, 21 min. Besides, the solubility in data set [3] was > 10000 µg/mL.
`CC[C@H](C)[C@H](N)C(=O)OC[C@H]1O[C@@H](n2cnc3c(N)ncnc32)[C@@H](O)[C@@H]1O`: the results for the EC50 in the data set on Cowpox virus [1] and in the data set with Vaccinia virus [2] were 2.5 µM and 4.5 µM, respectively. Further, in the data set with HFF, the CC50 is > 100 µM. Also, the t1/2 in the data set with Intestine was 34.8 min; in the data set on Liver, 3.6 min; in the data set on Plasma, 215 min. The “fold change (FC)” value in the data set with Caco-2 turned out to be 12.4. The Drug uptake in the data set with HeLa [12] is listed as 7.5 nmol/mg; in the data set on HeLa [13] it was 202 nmol/mg. Further, in data set [3], the solubility is > 10000 µg/mL. In data set [11], the Papp A→B worked out at 1.03 ×10⁻⁶ cm/s.

These data come from ChEMBL document CHEMBL1143268 (Bioorg Med Chem Lett, 2009).
